Test results taken from ChEMBL document CHEMBL1125163, “Evolution of a series of peptidoleukotriene antagonists: synthesis and structure-activity relationships of 1,6-disubstituted indoles and indazoles” (J Med Chem, 1990).
Each block holds one compound with its values, some of them ahead of it. The source made the active and inactive calls. No cut-off for these calls is given here.

Key:
[1] = tested on: Cysteinyl leukotriene receptor (Cavia porcellus); experiment: Inhibition of the LTE4- induced contraction of guinea pig tracheal spirals at 10 uM.; settings: Trachea
[2] = tested on: Cysteinyl leukotriene receptor (Cavia porcellus); experiment: Inhibition of the LTE4- induced contraction of guinea pig tracheal spirals at 10 uM; Not significant.; settings: Trachea
[3] = species: Cavia porcellus; experiment: Percent inhibition of the LTE4- induced contraction of guinea pig tracheal spirals at the concentration of 1 uM; assay type: functional; settings: Trachea
Outline: (§1)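 Guinea pig trachea cut into spiral strips, each trachea split into paired sections. Tissue bath at 37 °C in modified Krebs buffer gassed with 95% O2/5% CO2, 2 g resting tension, 60 min stabilization. After reproducible responses to 10 nM LTE4, compound was added for 10 min, then LTE4 challenge repeated. Percent inhibition is the 2nd vs 3rd response, adjusted by subtracting the vehicle-treated paired section. Paired t test, p < 0.05.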

[4] = species: Cavia porcellus; experiment: Percent inhibition of the LTE4- induced contraction of guinea pig tracheal spirals at the concentration of 3.3 uM; assay type: functional; settings: Trachea
Outline: as §1

[5] = species: Cavia porcellus; experiment: (§2) Percent inhibition of the BaCl2 - induced contraction of guinea pig tracheal spirals at concentration of 100 uM; Not significant; assay type: functional; settings: Trachea
Outline: (§3)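 Guinea pig tracheal strips contracted with barium chloride. Compound was tested at 100 µM, and the read-out is percent inhibition of the BaCl2-induced contraction.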

[6] = species: Cavia porcellus; experiment: Percent inhibition of the LTE4- induced contraction of guinea pig tracheal spirals at the concentration of 0.33 uM; assay type: functional; settings: Trachea
Outline: as §1

[7] = species: Cavia porcellus; experiment: Percent inhibition of the LTE4- induced contraction of guinea pig tracheal spirals at the concentration of 5 uM; assay type: functional; settings: Trachea
Outline: as §1

[8] = pKB value of the compound
Outline: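 Guinea pig tracheal strips at 37 °C in Krebs buffer. Cumulative LTE4 concentration-response curves were built in log increments, with responses expressed as % of the maximum to 30 µM carbachol. Antagonist was incubated 30 min before the curve, with vehicle on paired controls. EC50 came from linear regression. KB = [antagonist]/(dose ratio − 1) by the Furchgott method. One curve per tissue.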

[9] = Selectivity ratio of the compound; assay type: functional
[10] = species: Cavia porcellus; experiment: Percent inhibition of the LTE4- induced contraction of guinea pig tracheal spirals at the concentration of 0 uM; Not significant; assay type: functional; settings: Trachea
Outline: as §1

[11] = species: Cavia porcellus; experiment: Percent inhibition of the BaCl2 - induced contraction of guinea pig tracheal spirals at concentration of 100 uM; assay type: functional; settings: Trachea
Outline: as §3

[12] = species: Cavia porcellus; experiment: Percent inhibition of the LTE4- induced contraction of guinea pig tracheal spirals at the concentration of 0.1 uM; assay type: functional; settings: Trachea
Outline: as §1

[13] = tested on: Cavia porcellus; experiment: Percent protection was determined from the time delay to the onset of dyspnea compared to that of control guinea pig at a concentration of 126 uM/kg; assay type: functional
Outline: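 Conscious guinea pigs were pretreated ip with indomethacin (10 mg/kg) and propranolol (5 mg/kg). Compound was given orally in poly(ethylene glycol) 60 min before challenge with aerosolized 60 µM LTD4 for up to 5 min. End point was labored abdominal breathing, scored blind. % protection = (drug time − mean control time)/(max aerosol time − mean control time) × 100, with at least two vehicle animals per run.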

[14] = species: Cavia porcellus; experiment: Percent inhibition of the LTE4- induced contraction of guinea pig tracheal spirals at the concentration of 1.0 uM; assay type: functional; settings: Trachea
Outline: as §1

[15] = species: Cavia porcellus; experiment: as §2; assay type: functional, organism-based; settings: Trachea
Outline: as §3

inhibition [1]: 50%
SMILES: CCCCOC(=O)Nc1ccc2cn(Cc3ccc(C(=O)O)cc3OC)nc2c1

inhibition [2]: inactive
SMILES: COc1cc(C(=O)O)ccc1Cn1ccc2ccc(NC(=O)Cc3ccc4ccccc4c3)cc21

SMILES: CCC(C(=O)Nc1ccc2ccn(Cc3ccc(C(=O)O)cc3OC)c2c1)c1ccccc1 (stereo unspecified)
inhibition at 1 µM [3]: 65%

SMILES: COc1cc(C(=O)O)ccc1Cn1ccc2ccc(NC(=O)C3CCCC3)cc21
inhibition at 1 µM [3]: 58%

inhibition [2]: inactive
SMILES: CCCCN(C)C(=O)Nc1ccc2ccn(Cc3ccc(C(=O)O)cc3OC)c2c1

SMILES: COc1cc(C(=O)O)ccc1Cn1ccc2ccc(NC(=O)C(c3ccccc3)c3ccccc3)cc21
inhibition at 3.3 µM [4]: 38%

SMILES: CCCCCCNC(=O)Nc1ccc2ccn(Cc3ccc(C(=O)O)cc3OC)c2c1
inhibition at 3.3 µM [4]: 51%

SMILES: CCC(C(=O)Nc1ccc2cnn(Cc3ccc(C(=O)O)cc3OC)c2c1)c1ccccc1 (stereo unspecified)
inhibition [5]: inactive
inhibition at 0.33 µM [6]: 30%

SMILES: COc1cc(C(=O)O)ccc1Cn1ccc2ccc(NC(=O)Cc3ccccc3)cc21
inhibition at 5 µM [7]: 71%

inhibition [2]: inactive
SMILES: CCCCCC(=O)Nc1ccc2c(cnn2Cc2ccccc2C(=O)O)c1

SMILES: COc1cc(C(=O)O)ccc1Cn1ccc2ccc(NC(=O)C(OC)c3ccccc3)cc21 (stereo unspecified)
inhibition at 3.3 µM [4]: 52%

pKB [8]: 5.1
SMILES: CCCCCCOc1ccc(COc2ccccc2C(=O)O)cc1
inhibition at 5 µM [7]: 40%
Selectivity ratio [9]: 10

inhibition [1]: 34%
SMILES: CCCCC(C(=O)Nc1ccc2ccn(Cc3ccc(C(=O)O)cc3OC)c2c1)c1ccccc1 (stereo unspecified)

inhibition [1]: 42%
SMILES: COc1cc(C(=O)O)ccc1Cn1ccc2ccc(NC(=O)Nc3ccccc3C(F)(F)F)cc21

inhibition [2]: inactive
SMILES: COC(=O)Nc1ccc2ccn(Cc3ccc(C(=O)O)cc3OC)c2c1

SMILES: COc1cc(C(=O)O)ccc1Cn1ccc2ccc(NC(=O)NC(C)(C)C)cc21
inhibition at 3.3 µM [4]: 24%

inhibition [1]: 52%
SMILES: CCCCCCNc1ccc2ccn(Cc3ccc(C(=O)O)cc3OC)c2c1

inhibition [1]: 73%
SMILES: COc1cc(C(=O)O)ccc1Cn1ccc2ccc(NC(=O)CCCc3ccccc3)cc21

inhibition [2]: inactive
SMILES: COc1cc(C(=O)O)ccc1Cn1ccc2ccc(NC(=O)Cc3ccc(OC)c(OC)c3)cc21

SMILES: COc1cc(C(=O)O)ccc1Cn1ccc2ccc(NC(C)=O)cc21
inhibition [10]: inactive

SMILES: COc1cc(C(=O)O)ccc1Cn1ncc2ccc(NC(=O)OC3CCCC3)cc21
inhibition at 100 µM [11]: 44%
inhibition at 0.1 µM [12]: 65%

inhibition [1]: 14%
SMILES: COc1cc(C(=O)O)ccc1Cn1ccc2ccc(NC(=O)c3ccccc3)cc21

SMILES: CCCCC(CC)C(=O)Nc1ccc2ccn(Cc3ccc(C(=O)O)cc3OC)c2c1 (stereo unspecified)
inhibition at 1 µM [3]: 59%

SMILES: CCCCOC(=O)Nc1ccc2cnn(Cc3ccc(C(=O)O)cc3OC)c2c1
inhibition at 0.33 µM [6]: 56%
inhibition at 100 µM [11]: 41%
Protection [13]: 33%

SMILES: COc1cc(C(=O)O)ccc1Cn1ccc2ccc(NC(=O)OC(C)C)cc21
inhibition at 0.33 µM [6]: 24%

inhibition [1]: 19%
SMILES: CCN(CC)C(=O)Nc1ccc2ccn(Cc3ccc(C(=O)O)cc3OC)c2c1

SMILES: COc1cc(C(=O)O)ccc1Cn1ccc2ccc(NC(=O)OC3CCOC3)cc21 (stereo unspecified)
inhibition at 3.3 µM [4]: 70%

inhibition [2]: inactive
SMILES: COc1cc(C(=O)O)ccc1Cn1ccc2ccc(NC(=O)Nc3ccccc3)cc21

inhibition [2]: inactive
SMILES: CCCCCC(=O)Nc1ccc2cnn(Cc3ccccc3C(=O)O)c2c1

inhibition [1]: 13%
SMILES: COc1cc(C(=O)O)ccc1Cn1ccc2ccc(NC(=O)Cc3ccc(C(F)(F)F)cc3)cc21

SMILES: CCCCCCOC(=O)Nc1ccc2ccn(Cc3ccc(C(=O)O)cc3OC)c2c1
inhibition at 1 µM [14]: 30%

inhibition [2]: inactive
SMILES: COc1cc(C(=O)O)ccc1Cn1ccc2ccc(NC(=O)CCCC(C)=O)cc21

SMILES: CCC(CC)OC(=O)Nc1ccc2ccn(Cc3ccc(C(=O)O)cc3OC)c2c1
inhibition at 0.33 µM [6]: 31%

SMILES: CCCCNC(=O)Nc1ccc2ccn(Cc3ccc(C(=O)O)cc3OC)c2c1
inhibition at 1 µM [3]: 39%

inhibition [1]: 57%
SMILES: COc1cc(C(=O)O)ccc1Cn1ccc2ccc(NC(=O)NCc3ccccc3)cc21

SMILES: CCCCC(CC)C(=O)Nc1ccc2cnn(Cc3ccc(C(=O)O)cc3OC)c2c1 (stereo unspecified)
inhibition at 0.33 µM [6]: 56%
inhibition [15]: inactive

inhibition [1]: 40%
SMILES: COc1cc(C(=O)O)ccc1Cn1ccc2ccc(NC(=O)C(F)(F)C(F)(F)C(F)(F)F)cc21

inhibition [1]: 77%
SMILES: COc1cc(C(=O)O)ccc1Cn1ccc2ccc(NC(=O)Cc3cccs3)cc21

SMILES: COc1cc(C(=O)O)ccc1Cn1ccc2ccc(NC(=O)OC3CC=CCC3)cc21 (stereo unspecified)
inhibition at 1 µM [14]: 47%
